Bioassay records as filed in PubChem BioAssay.
RAM inhibit = blocks the yeast RAM network; 190,000 tested, 1.8% active; AID 868; S. cerevisiae dse1pr::URA3 reporter, 5-FOA growth OD615, 2 d; analog-sensitive cbk1-as2 kinase mutant strain; inhibition, % at 50 µM;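 active = inhibition above a set limit, 3 SD over mean compound inhibition, cut at about 8.4% in these data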;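 also: inhibition rescues growth on 5-FOA so higher OD means more RAM inhibition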
Yeast lifespan up = yeast lifespan extension; S. cerevisiae growth with nicotinamide, OD615; deaD strain in restrictive glucose medium; inhibition of the nicotinamide effect, % at 10 µM; 130,000 tested, 0.68% active; AID 775;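 active = inhibition above a set limit, placed 3 SD over the median of all compounds, cut at about 26% in these data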
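assay system = DeaD-strain S. cerevisiae | buffer or medium = restrictive glucose medium | reagent = 1.5 mM nicotinamide | compound = 10 µM single point, 0.25% DMSO | incubation = 48 h compound exposure at 30 °C, humidified | signal = OD615 measurement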
SDO1 yeast rescue = compounds rescuing growth of sdo1-depleted yeast, bone marrow failure model; 140,000 tested, 0.21% active; AID 817; S. cerevisiae sdo1-depleted JHY4D growth rescue, OD600 30 h; stronger effect = higher value; pdr5 snq2 efflux-pump mutant strain; z-score at 10 µM;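 active = z-score above 3 at both the 24 hr and the 30 hr optical density reads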
Yeast growth inh = chemicals that inhibit yeast BB579 growth in restrictive medium (lifespan-shortening candidates); S. cerevisiae BB579 growth, OD615, 48 h; inhibition, % at 10 µM; 140,000 tested, 0.51% active; AID 804;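 active = inhibition above a set limit, 3 SD over the mean compound inhibition, cut at about 44% in these data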
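System: Saccharomyces cerevisiae DeaD strain BB579, replicative lifespan model yeast | Buffer or medium: Restrictive glucose-based CSMM-D medium | Times: 4 h preincubation and 48 h exposure at 30 °C | Detection: OD615 turbidity measurement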
Large screens that a line does not name were inactive. Compounds with a hit are over-represented: about 2.7% of the library has one in this group of screens.

O=C(CNC(=S)N(Cc1ccccc1)Cc1ccccc1F)NCc1ccccc1	none (no result: Yeast lifespan up, SDO1 yeast rescue, Yeast growth inh)
Cn1c(SCC(=O)Nc2ccccc2)nc(O)cc1=O	Yeast growth inh 61.6
CCOC(=O)c1ccc(NC(=O)c2ccccc2[N+](=O)[O-])cc1	none
N#CC1(c2ccc(NC(=O)c3ccccc3F)cc2)CCCC1	none
COc1cc(/C=C2\C(=O)ON=C2c2ccccc2)cc(OC)c1OC	Yeast growth inh 48.1
CCCCNC(=O)C(C#N)c1nc2ccccc2nc1N1CCCC1 (stereo not drawn)	none
COC(=O)/C=c1/s/c(=C(\C#N)C(=O)NCc2ccco2)n(-c2ccc(C)cc2)c1=O	RAM inhibit 8.5
Oc1cccc(/C=N/NC(=S)Nc2cccnc2)c1O	Yeast growth inh 53
S=C1SCN(Cc2ccccn2)CN1Cc1ccco1	Yeast growth inh 52
CCc1cc2c(=O)c(-c3nc4ccccc4[nH]3)coc2cc1OC(=O)N1CCOCC1	RAM inhibit 11
CC(Oc1ccccc1)C(=O)NC1=NCCS1 (stereo not drawn)	none (no result: Yeast lifespan up, SDO1 yeast rescue, Yeast growth inh)
COc1ccc(Nc2cnn(-c3nc4ccccc4s3)c(=O)c2Cl)cc1	Yeast growth inh 77.7
Cc1cccc(OCc2nnc(SCC(=O)OC3CCCCC3)o2)c1	RAM inhibit 10.2
Cc1ccc(CSc2nnc(-c3ccc(S(=O)(=O)N4CCCC4)cc3)o2)cc1	RAM inhibit 10
O=C(Nc1nc2nccc(-c3ccccc3)n2n1)C(Cl)(Cl)Cl	none
COc1ccc2[nH]c3c(Cl)ncnc3c2c1	Yeast growth inh 56
COc1ccccc1-c1cc(SC)c(C#N)c(=O)o1	RAM inhibit 9.3, Yeast lifespan up 26
CC(Sc1cnccn1)C(=O)O (stereo not drawn)	none (no result: Yeast lifespan up, SDO1 yeast rescue, Yeast growth inh)
Cc1nn(C)c(Cl)c1CN1CCN(CC(C)C)C(CCO)C1 (stereo not drawn)	none (no result: Yeast lifespan up, SDO1 yeast rescue, Yeast growth inh)
O=C(NCCc1ccccc1)N1c2ccccc2Sc2ccccc21	RAM inhibit 9.8
O=C(O)CCC(=O)N1CCN(c2nc(-c3ccccc3Cl)c3cc(Br)ccc3n2)CC1	Yeast growth inh 99.2
CCCCOc1ccc(-c2cc(C(F)(F)F)c(C#N)c(SCC(=O)O)n2)cc1	RAM inhibit 8.4 (no result: Yeast lifespan up, SDO1 yeast rescue, Yeast growth inh)
O=C(COC(=O)Cc1cccc2ccccc12)Nc1ccccc1-c1ccccc1	RAM inhibit 11
CCOC(=O)/C(=C\c1cccnc1)C(=O)c1cc(C(C)=O)c(Nc2ccccc2)s1	Yeast lifespan up 33
C=CCNC(=O)C(C#N)c1nc2ccccc2nc1N1CCCCCC1 (stereo not drawn)	RAM inhibit 9.0
CC(C)Sc1nc(N)nc(-c2cccs2)c1C#N	Yeast growth inh 76
O=S(=O)(c1ccccc1S(=O)(=O)N1CCCCC1)N1CCCCC1	none
N#Cc1nc(COc2ccc(F)cc2)oc1N1CCN(Cc2ccccc2)CC1	none
O=[N+]([O-])c1ccc(N2CCC(=NOCc3ccc(Cl)cc3)CC2)cc1	RAM inhibit 11.3
COc1ccc(C(=O)OCn2nnc3ccccc3c2=O)cc1OC	RAM inhibit 8.8
C#CCn1c(=NC(=O)c2ccc(S(=O)(=O)N3CCCc4ccccc43)cc2)sc2cc(S(N)(=O)=O)ccc21	none
O=C(NCc1ccco1)c1cccc2c1C(=O)N(C1CCCCC1)C2	none
CC(=O)c1cccc(S(=O)(=O)N2CCCC(c3nc(-c4ccc(C)o4)no3)C2)c1 (stereo not drawn)	RAM inhibit 9.3
COc1cc(NC2c3ccccc3C(=O)N2c2cc(C)ccn2)cc(OC)c1OC (stereo not drawn)	none
O=C1N/C(=N\c2ccccn2)SC1Cc1ccc(Cl)cc1 (stereo not drawn)	none (no result: Yeast lifespan up, SDO1 yeast rescue, Yeast growth inh)
O=c1nc(Nc2ccc(OCc3ccccc3)cc2)sc2ncccc12	RAM inhibit 9.3 (no result: Yeast lifespan up, SDO1 yeast rescue, Yeast growth inh)
CCc1ccc(N=CC23c4ccccc4C(c4ccccc42)C2C(=O)N(c4ccc(OC)cc4)C(=O)C23)cc1 (stereo not drawn)	Yeast lifespan up 29
Cc1ccc(-n2cc(C(=O)c3ccc4ccccc4c3O)cn2)cc1	RAM inhibit 8.5
Cc1ccc(CN(CC(=O)NC2CCCC2)C(=O)CSc2nnc(COc3ccccc3)o2)cc1	RAM inhibit 8.7 (no result: Yeast lifespan up)
Cc1ccc(NC(=O)CSCC(=O)NCCc2ccccn2)c(C)c1	none (no result: Yeast lifespan up, SDO1 yeast rescue, Yeast growth inh)
O=C(CCN=C1NS(=O)(=O)c2ccccc21)N1CCc2ccccc2C1	none (no result: Yeast lifespan up, SDO1 yeast rescue, Yeast growth inh)
Cc1[nH]c2ccc(-c3n[nH]c(=S)n3-c3ccccc3)cc2c1C	none
CCc1n[n+](CC(=O)c2ccccc2)c(N)s1	none (no result: Yeast lifespan up, SDO1 yeast rescue, Yeast growth inh)
COc1ccccc1CNC(=O)C(=O)Nc1nccs1	none (no result: Yeast lifespan up, SDO1 yeast rescue, Yeast growth inh)
CCOC(=O)CC1=NN(c2ccccc2)C(=O)/C1=C\c1ccc(OC)cc1OC	Yeast lifespan up 51
Cc1cc(NC(=O)c2cccs2)ncc1NC(=O)c1cccc(F)c1	none (no result: Yeast lifespan up, SDO1 yeast rescue, Yeast growth inh)
CC(=O)OC[C@H]1O[C@@H](O/N=C/C[C@@H]2C=C[C@H](OC(C)=O)[C@@H](COC(C)=O)O2)[C@H](OC(C)=O)[C@@H](OC(C)=O)[C@@H]1OC(C)=O	none
Cc1ccccc1-n1nnnc1SCc1csc(-c2ccccc2)n1	RAM inhibit 8.7
CCCCOCCCNC(=O)c1ccc(NC(C)=O)cc1	RAM inhibit 9.3
[O-][N+]1=c2ccc(Nc3ccccc3)cc2=NC12CCCCC2	none
O=C(Cn1c(-c2ccccc2)c[n+]2ccsc12)c1ccc(Br)cc1	none (no result: Yeast lifespan up, SDO1 yeast rescue, Yeast growth inh)
COc1ccccc1-c1cc(C(F)(F)F)nc(N2CCN(c3ccc(F)cc3)CC2)n1	none (no result: Yeast lifespan up)
Cc1cccc(N(CC(O)CON=C2c3ccccc3-c3ccccc32)S(C)(=O)=O)c1 (stereo not drawn)	RAM inhibit 9.8
COC(=O)C1CC(O)CN1C(=O)Nc1ccccc1 (stereo not drawn)	none (no result: Yeast lifespan up, SDO1 yeast rescue, Yeast growth inh)
CC1CCc2c(sc(NC(=O)COC(=O)c3ccc(O)cc3)c2C#N)C1 (stereo not drawn)	none (no result: Yeast lifespan up, SDO1 yeast rescue, Yeast growth inh)
Cc1ccc(S(=O)(=O)NCCC(c2ccc(F)cc2)c2ccco2)cc1 (stereo not drawn)	RAM inhibit 11
Cc1cc(NCCCn2ccnc2)n2nc(-c3ccc(Cl)cc3)cc2n1	none (no result: Yeast lifespan up, SDO1 yeast rescue, Yeast growth inh)
Cc1nn(-c2ccc([N+](=O)[O-])cc2)c2c1C(c1cccc(Br)c1)N1C(=N2)C(=O)Nc2ccccc21 (stereo not drawn)	RAM inhibit 10.4
CCCCCCCCCC(=O)NNC(=O)c1c(O)c2ccccc2n(CCC)c1=O	none (no result: Yeast lifespan up, SDO1 yeast rescue, Yeast growth inh)
ClC(Cl)(c1nnnn1-c1ccccc1)c1nnnn1-c1ccccc1	Yeast lifespan up 50
Cc1ccc(C(=O)CSc2nnc(COc3ccccc3)o2)cc1	none (no result: Yeast lifespan up, SDO1 yeast rescue, Yeast growth inh)
Cc1ccc(C(=O)CSc2ncnc3sc4c(c23)CCC(C)C4)cc1 (stereo not drawn)	RAM inhibit 8.6 (no result: Yeast lifespan up)
CC(C)NS(=O)(=O)c1ccc(CCC(=O)NCc2ccncc2)cc1	none (no result: Yeast lifespan up, SDO1 yeast rescue, Yeast growth inh)
COc1ccc(/C=C2/SC(=O)N(NS(=O)(=O)c3ccccc3)C2=S)cc1OC	Yeast lifespan up 32.2
O=C(CSc1ccc2nnc(CCNC(=O)c3ccccc3)n2n1)Nc1ccccc1F	none (no result: Yeast lifespan up, SDO1 yeast rescue, Yeast growth inh)
O=C(COc1ccc(Br)cc1Cl)NC(=O)Nc1ccc2c(c1)OCCO2	none (no result: Yeast lifespan up, SDO1 yeast rescue, Yeast growth inh)
CCCCCCCCC(=O)NNC(=O)c1c(O)c2ccccc2n(CCC)c1=O	RAM inhibit 8.8 (no result: Yeast lifespan up, SDO1 yeast rescue, Yeast growth inh)
COc1ccccc1CNC(=O)c1ccc(-c2ccccc2C(F)(F)F)o1	none
COc1ccc(NC(=O)CSc2ccc3nnc(-c4cccnc4)n3n2)c(OC)c1	none (no result: Yeast lifespan up, SDO1 yeast rescue, Yeast growth inh)
Nc1c(S(=O)(=O)c2ccccc2)c2nc3ccccc3nc2n1C1CC1	none (no result: Yeast lifespan up, SDO1 yeast rescue, Yeast growth inh)
COc1ccc(N(CC(=O)NC2CCCC2)C(=O)Cn2nnc(-c3ccc(F)cc3)n2)cc1OC	RAM inhibit 9.3
